{
  "source": "paper PMC12415985",
  "about": "(Journal of medicinal chemistry, 2025)",
  "key": {"TgME49-Fluc [1]": {"tested_on": "TgME49-Fluc", "test": "Luciferase-based tachyzoite growth inhibition assay", "assay_type": "cell-based, Toxoplasma gondii", "details": "for EC50: read-out: TgM49 EC50"}, "TgME49-Fluc [2]": {"tested_on": "TgME49-Fluc", "test": "Time dependent tachyzoite inhibition, 4 h washout vs 72 h continuous", "assay_type": "cell-based, Toxoplasma gondii", "details": "vs continuous 72 h"}, "TgME49-EW bradyzoites": {"tested_on": "TgME49-EW bradyzoites", "test": "Ex vivo purified", "assay_type": "cell-based, Toxoplasma gondii", "details": "3X EC90, 4 h washout vs continual treatment"}, "TgME49-FLuc tachyzoites [3]": {"tested_on": "TgME49-FLuc tachyzoites", "assay_type": "in vivo, Toxoplasma gondii", "details": "Ifngr1-/- mice, 0.25 mg/ml in drinking water, n=11"}, "TgME49-FLuc tachyzoites [4]": {"tested_on": "TgME49-FLuc tachyzoites", "details": "for Culture positive / Plaque positive / Survivors: n=8"}, "[5]": {"tested_on": "Tg68pBAG1:nLuc,DHFR bradyzoites", "test": "In vitro differentiated bradyzoite growth inhibition", "assay_type": "cell-based, Toxoplasma gondii", "details": "for EC50: Toxoplasma gondii"}, "TgME49-EW intact cysts": {"tested_on": "TgME49-EW intact cysts", "test": "Intact tissue cyst treatment and plaque outgrowth assay", "assay_type": "cell-based, Toxoplasma gondii", "in_short": "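Percoll-purified brain tissue cysts (10 per compound) were exposed to 3xEC90 in tubes at 37°C for 4 or 24 h, then washed 3× with PBS. Bradyzoites were freed by acid-pepsin, neutralized, and split into parallel 6-well plates with compound (constant) or without (washout). Plates ran 12−14 days at 37°C, 5% CO2. Plaques were ethanol-fixed, crystal-violet stained, counted by microscopy and normalized to the DMSO control.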"}, "THP-1 cells": {"tested_on": "THP-1 cells", "test": "Host cell cytotoxicity, THP-1", "assay_type": "cell-based, human", "in_short": "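THP-1 cells were seeded at 10×10^3/well and differentiated with 10 ng/mL PMA for 24 h before compound addition. Compounds were given as a 10-dose 3-fold series from a 120 μM 2x working solution for 72 h at 37°C, 5% CO2. Viability was read by CellTiter-Glo luminescence.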"}, "HepG2 cells": {"tested_on": "HepG2 cells", "test": "Host cell cytotoxicity, HepG2", "assay_type": "cell-based, human"}, "TgRH-PheRS[L497I]-FLuc": {"tested_on": "TgRH-PheRS[L497I]-FLuc", "test": "Growth inhibition of PheRS L497I resistant line vs parental line", "assay_type": "cell-based, Toxoplasma gondii", "details": "EC50 fold resistance, TgL497I vs parental TgRHΔhxgprtΔku80", "in_short": "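Firefly-luciferase tachyzoites were used: the PheRS[L497I] line, made in the parental TgRHΔΔ-FLuc (type I) strain, and the parental line itself. Each well of confluent HFF got 5×10^3 fresh tachyzoites and a 3-fold compound series, at 0.1% DMSO final. After 72 h at 37°C, cells were lysed and luciferase read. […] FR = resistant EC50 / parental EC50.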"}, "Plasma protein binding [6]": {"test": "Plasma protein binding", "assay_type": "in vitro ADME", "details": "CD-1 mouse plasma"}, "Plasma protein binding [7]": {"test": "Plasma protein binding", "assay_type": "in vitro ADME"}, "Brain homogenate binding": {"test": "Brain homogenate binding", "assay_type": "in vitro ADME", "details": "CD-1 mouse brain homogenate"}, "[8]": {"test": "Microsomal stability, mouse liver microsomes", "assay_type": "in vitro ADME"}, "hERG": {"biological_target": "hERG (Homo sapiens, UniProt Q12809)", "sequence (Q12809 whole entry)": "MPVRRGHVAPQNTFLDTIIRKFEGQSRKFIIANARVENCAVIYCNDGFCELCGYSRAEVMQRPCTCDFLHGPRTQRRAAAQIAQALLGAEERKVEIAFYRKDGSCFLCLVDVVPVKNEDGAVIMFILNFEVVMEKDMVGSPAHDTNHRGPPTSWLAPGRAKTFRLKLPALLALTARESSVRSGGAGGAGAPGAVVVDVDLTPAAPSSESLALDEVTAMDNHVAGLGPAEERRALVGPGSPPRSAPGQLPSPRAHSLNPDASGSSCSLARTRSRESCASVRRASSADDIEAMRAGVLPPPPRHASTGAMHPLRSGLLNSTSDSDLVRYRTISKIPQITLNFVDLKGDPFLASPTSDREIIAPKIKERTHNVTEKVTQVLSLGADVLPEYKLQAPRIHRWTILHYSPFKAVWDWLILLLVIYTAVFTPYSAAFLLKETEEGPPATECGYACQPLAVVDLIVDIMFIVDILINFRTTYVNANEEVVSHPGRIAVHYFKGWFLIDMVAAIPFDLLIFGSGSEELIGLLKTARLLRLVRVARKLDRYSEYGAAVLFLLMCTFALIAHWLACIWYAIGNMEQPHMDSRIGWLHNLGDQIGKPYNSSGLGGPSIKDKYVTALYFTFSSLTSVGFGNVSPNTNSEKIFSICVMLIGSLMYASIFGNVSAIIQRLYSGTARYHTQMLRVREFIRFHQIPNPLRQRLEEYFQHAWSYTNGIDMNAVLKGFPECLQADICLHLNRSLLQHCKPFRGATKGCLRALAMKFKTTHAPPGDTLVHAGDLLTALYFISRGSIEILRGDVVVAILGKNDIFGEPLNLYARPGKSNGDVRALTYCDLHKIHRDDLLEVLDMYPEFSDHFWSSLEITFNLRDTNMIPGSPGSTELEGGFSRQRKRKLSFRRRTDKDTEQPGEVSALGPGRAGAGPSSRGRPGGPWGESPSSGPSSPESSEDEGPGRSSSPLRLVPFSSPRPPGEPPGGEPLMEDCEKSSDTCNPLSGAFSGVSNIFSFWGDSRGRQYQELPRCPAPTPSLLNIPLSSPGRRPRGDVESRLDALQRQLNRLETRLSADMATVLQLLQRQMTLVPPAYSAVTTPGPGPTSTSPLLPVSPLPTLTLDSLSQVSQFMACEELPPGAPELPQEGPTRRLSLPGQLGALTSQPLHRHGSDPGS", "test": "hERG inhibition in CHO cell", "assay_type": "cell-based", "details": "read-out: hERG inhibition CHO cell IC50"}, "MDCK-MDR1": {"tested_on": "MDCK-MDR1", "assay_type": "in vitro ADME"}, "Pharmacokinetics in mice": {"test": "Pharmacokinetics in mice", "assay_type": "in vivo, CD-1 mice", "details": "10 mg/kg PO", "in_short": "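Fasted male CD-1 mice (3 per group) received a single oral 10 mg/kg dose as a suspension. Blood and brain were sampled at 1, 3 and 8 h. Plasma was obtained by centrifugation and stored below −20 °C. Plasma and brain concentrations were measured by LC−MS/MS. Parameters came from noncompartmental analysis, and brain/plasma ratio is given at the indicated time.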"}, "[9]": {"details": "Toxoplasma gondii, read-out: TgME49 EC90"}, "[10]": {"details": "Experiment 1, 0.25 mg/ml in drinking water"}, "[11]": {"details": "formulation A, na = not detected"}},
  "note": "Read-outs that look alike come from different tables or passages of the source.",
  "data": [
    {"smiles": "CCc1nc(N)nc(N)c1-c1ccc(Cl)cc1", "note": "[Pyrimethamine]", "values": [
      {"measurement": "EC50", "setting": "TgME49-Fluc [1]; Toxoplasma gondii", "result": 330, "unit": "nM"},
      {"measurement": "EC90", "setting": "TgME49-Fluc [1]; [9]", "result": 551, "unit": "nM"},
      {"measurement": "potency after 4 h treatment vs continuous treatment (in words)", "setting": "TgME49-Fluc [2]", "result": "only effective when used for 72 h treatment"},
      {"measurement": "inhibition of outgrowth of liberated bradyzoites (in words)", "setting": "TgME49-EW bradyzoites", "result": "only active when used continuously"}
    ]},
    {"smiles": "Nc1ccc(S(=O)(=O)Nc2ncccn2)cc1", "note": "[Sulfadiazine]", "values": [
      {"measurement": "survival vs vehicle control", "setting": "TgME49-FLuc tachyzoites [3]", "result": "survived significantly longer"},
      {"measurement": "weight loss", "setting": "TgME49-FLuc tachyzoites [4]; [10]", "result": "little weight loss"},
      {"measurement": "Culture positive", "setting": "TgME49-FLuc tachyzoites [4]; [10]", "result": 6},
      {"measurement": "Plaque positive", "setting": "TgME49-FLuc tachyzoites [4]; [10]", "result": 7},
      {"measurement": "Survivors", "setting": "TgME49-FLuc tachyzoites [4]; [10]", "result": 8},
      {"measurement": "mice harboring chronic infection (of 8)", "setting": "TgME49-FLuc tachyzoites [4]; Experiment 1, sulfadiazine in drinking water", "result": 7}
    ]},
    {"smiles": "O=C1C(O)=C([C@H]2CC[C@H](c3ccc(Cl)cc3)CC2)C(=O)c2ccccc21", "note": "[Atovaquone]", "values": [
      {"measurement": "EC50", "setting": "TgME49-Fluc [1]; Toxoplasma gondii", "result": 71, "unit": "nM"},
      {"measurement": "EC90", "setting": "TgME49-Fluc [1]; [9]", "result": 163, "unit": "nM"},
      {"measurement": "EC50", "setting": "[5]; pH 8.2, read-out: Tg68 EC50 (Alkaline)", "result": 1590, "unit": "nM"},
      {"measurement": "EC50", "setting": "[5]; read-out: Tg68 EC50 (Glutamine)", "result": 52, "unit": "nM"},
      {"measurement": "potency after 4 h treatment vs continuous treatment (in words)", "setting": "TgME49-Fluc [2]", "result": "only effective when used for 72 h treatment"},
      {"measurement": "inhibition of outgrowth of liberated bradyzoites (in words)", "setting": "TgME49-EW bradyzoites", "result": "only active when used continuously"},
      {"measurement": "activity on intact cysts (in words)", "setting": "TgME49-EW intact cysts; 3X EC90, 24 h treatment", "result": "among the most effective compounds in this assay"}
    ]},
    {"smiles": "COc1ccc(NC(=O)N2CCCCN3[C@H](CN(C)C)[C@H](c4ccc(C#Cc5ccccc5)cc4)[C@@H]3C2)cc1", "note": "[BRD7929]", "values": [
      {"measurement": "EC90", "setting": "TgME49-Fluc [1]; read-out: Tg EC90, Table 3", "result": "134 ± 85", "unit": "nM"},
      {"measurement": "EC50", "setting": "TgME49-Fluc [1]; ME49 expressing firefly luciferase, Table 2", "result": 41, "unit": "nM"},
      {"measurement": "EC90", "setting": "TgME49-Fluc [1]; read-out: TgME49 EC90, ME49 expressing firefly luciferase, Table 2", "result": 139, "unit": "nM"},
      {"measurement": "SSII", "setting": "THP-1 cells; THP-1 CC50 / EC50 TgME49", "result": 24},
      {"measurement": "CC50", "setting": "THP-1 cells; read-out: THP-1 CC50, Table 2", "result": 1010, "unit": "nM"},
      {"measurement": "SI", "setting": "HepG2 cells; HepG2 CC50 / EC50 TgME49", "result": 147},
      {"measurement": "CC50", "setting": "HepG2 cells; read-out: HepG2 CC50, Table 2", "result": 6070, "unit": "nM"},
      {"measurement": "TgL497I EC50/ Parental EC50 (FR)", "setting": "TgRH-PheRS[L497I]-FLuc", "result": 78},
      {"measurement": "fold elevation of bradyzoite EC50 compared to tachyzoite conditions", "setting": "[5]; in vitro differentiated bradyzoites vs tachyzoites", "result": "3 to 5", "unit": "fold"},
      {"measurement": "Plasma protein binding % (CD-1 mouse)", "setting": "Plasma protein binding [6]", "result": 99.6, "unit": "%"},
      {"measurement": "Plasma protein binding % (human)", "setting": "Plasma protein binding [7]", "result": 99.56, "unit": "%"},
      {"measurement": "Brain Homogenate binding %(CD-1 mouse)", "setting": "Brain homogenate binding", "result": 99.98, "unit": "%"},
      {"measurement": "Eh (hepatic extraction)", "setting": "[8]; calculated with mouse liver blood flow of 90ml/min/kg, second value of cell", "result": 0.40},
      {"measurement": "Microsomal stability mouse", "setting": "[8]; mouse liver microsomes, first value of cell", "result": 15.41, "unit": "µL/min/mg"},
      {"measurement": "IC50", "setting": "hERG", "result": 540, "unit": "nM"},
      {"measurement": "MDCK-MDR1 Permeability A-B Papp", "setting": "MDCK-MDR1", "result": "0.28 10^−6cm/s"},
      {"measurement": "MDCK-MDR1 Permeability B-A Papp", "setting": "MDCK-MDR1", "result": "9.62 10^−6cm/s"},
      {"measurement": "Plasma Cmax/D", "setting": "Pharmacokinetics in mice; formulation A (75% PEG300, 25% D5W), na = not detected", "result": "40.6 ± 10.4", "unit": "ng/mL"},
      {"measurement": "Mouse B/P (time)", "setting": "Pharmacokinetics in mice; formulation A, 8h", "result": "4.4 (8h)"},
      {"measurement": "Brain AUClast/D", "setting": "Pharmacokinetics in mice; [11]", "result": 807, "unit": "ng·h/mL"},
      {"measurement": "Brain Cmax/D", "setting": "Pharmacokinetics in mice; [11]", "result": "179 ± 60.7", "unit": "ng/mL"},
      {"measurement": "Plasma AUClast/D", "setting": "Pharmacokinetics in mice; [11]", "result": 220.9, "unit": "ng·h/mL"},
      {"measurement": "inhibition of outgrowth from intact cysts", "setting": "TgME49-EW intact cysts; 3X EC90, 24 h treatment followed by washing and plating without compound", "result": "up to 50%"},
      {"measurement": "weight loss", "setting": "TgME49-FLuc tachyzoites [4]; Experiment 1, 10 mg/kg QD", "result": "little weight loss"},
      {"measurement": "Survivors", "setting": "TgME49-FLuc tachyzoites [4]; Experiment 1, 10 mg/kg QD p.o. 4-10 DPI", "result": 8},
      {"measurement": "Culture positive", "setting": "TgME49-FLuc tachyzoites [4]; Experiment 1, 10 mg/kg QD, outgrowth in HFF culture", "result": 1},
      {"measurement": "Plaque positive", "setting": "TgME49-FLuc tachyzoites [4]; Experiment 1, 10 mg/kg QD, plaquing assay after 14 days", "result": 1},
      {"measurement": "EC50 of recovered parasites", "setting": "TgME49-FLuc tachyzoites [4]; Experiment 1, 10 mg/kg QD, EC50 determination using TgME49 expressing firefly luciferase", "result": "No change"},
      {"measurement": "mice harboring chronic infection (of 8)", "setting": "TgME49-FLuc tachyzoites [4]; Experiment 1, 10 mg/kg QD, brain homogenate outgrowth", "result": 1}
    ]}
  ]
}
